Laboratory results: ChEMBL document CHEMBL1126854, “A series of penicillin derived C2-symmetric inhibitors of HIV-1 proteinase: synthesis, mode of interaction, and structure-activity relationships” (J Med Chem, 1993)

How the values were obtained:
MT4 = assay: Inhibition of cytopathic effect of HIV-1 strain RF in MT-4 cell culture; type: functional, cell-based; details: Homo sapiens
Outline: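 MT-4 cells at 10^6 cells/mL in RPMI 1640 were infected with HIV-1 RF at moi 2×10^-3 (5×10^4 cells/well). Compound in Me2SO was diluted in 10-fold steps from 100 to 0.01 μg/mL. Cells were kept 7 days at 37 °C, 5% CO2, then given MTT for 60 min. Acidified 2-propanol was added and A540 read. EC50 for 50% inhibition of formazan conversion is the mean of duplicates; toxicity was assayed at the same concentrations.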

[1] = tested on: Human immunodeficiency virus 1; assay: Inhibitory effects on HIV-1 induced syncytium formation in C8166 cells; type: functional, organism-based; details: Human immunodeficiency virus 1, C8166
Outline: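 C8166 cells were infected with HIV-1 RF at moi 1×10^-3 and plated at 10^5 cells/well. Compound in Me2SO was serially diluted in RPMI 1640 from 50 to 0.05 μg/mL. Cells were kept 3–4 days at 37 °C, 5% CO2, and checked daily for syncytia. Syncytia were scored against untreated infected controls, and EC50 was calculated as 50% reduction of cytopathic effect.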

[2] = target: Human immunodeficiency virus type 1 protease (Human immunodeficiency virus 1, UniProt Q72874); assay: Inhibitory activity against HIV-1 Protease
Outline: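 Buffer: 20 mM MES pH 6.0, 2 M NaCl, 5 mM DTT, 2 mM EDTA. Compounds in 25% Me2SO over a concentration range. Incubated 60 min at 37 °C with shaking, then filtered; released radioactivity counted by scintillation. IC50 from duplicate means, standardized to a reference-compound control.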

[3] = Half-life in CD rat at a dose of 5 mg/kg given intravenously; type: ADME, organism-based; set-up: dose 5 mg/kg, route intravenous; details: in vivo, iv
Outline: (§1)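 Single intravenous dose in a vehicle of ethanol (10–20%), polyethyleneglycol (10%) and saline. Doses were 5 mg/kg for CD rats (n = 2 per time point), 1 mg/kg for beagles (n = 2) and 5 mg/kg for cynomolgus monkeys (n = 2). Plasma t1/2, plasma clearance and steady-state volume of distribution were derived.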

[4] = Plasma clearance in Beagles dog at a dose of 1 mg/kg given intravenously; type: ADME, organism-based, Canis lupus familiaris; set-up: dose 1 mg/kg, route intravenous; details: beagle, iv; outline: as §1
[5] = Volume of distribution in Beagles dog at a dose of 1 mg/kg given intravenously; type: ADME, organism-based, Canis lupus familiaris; set-up: dose 1 mg/kg, route intravenous; details: beagle, in vivo, iv, read-out: Distribution; outline: as §1
[6] = Half-life in Cynomolgus monkey at a dose of 5 mg/kg given intravenously; type: ADME, organism-based, Macaca fascicularis; set-up: dose 5 mg/kg, route intravenous; details: in vivo, iv; outline: as §1
[7] = Plasma clearance in CD rat at a dose of 5 mg/kg given intravenously; type: ADME, organism-based; set-up: dose 5 mg/kg, route intravenous; details: iv; outline: as §1
[8] = Plasma clearance in Cynomolgus monkey at a dose of 5 mg/kg given intravenously; type: ADME, organism-based, Macaca fascicularis; set-up: dose 5 mg/kg, route intravenous; details: iv; outline: as §1
[9] = Half-life in Beagles dog at a dose of 1 mg/kg given intravenously; type: ADME, organism-based, Canis lupus familiaris; set-up: dose 1 mg/kg, route intravenous; details: beagle, in vivo, iv; outline: as §1
[10] = Volume of distribution in CD rat at a dose of 5 mg/kg given intravenously; type: ADME, organism-based; set-up: dose 5 mg/kg, route intravenous; details: in vivo, iv, read-out: Distribution; outline: as §1
[11] = Volume of distribution in Cynomolgus monkey at a dose of 5 mg/kg given intravenously; type: ADME, organism-based, Macaca fascicularis; set-up: dose 5 mg/kg, route intravenous; details: in vivo, iv, read-out: Distribution; outline: as §1

Compound | EC50 (MT4) | EC50 [1] | IC50 [2] | other results
CC1(C)S[C@H]([C@H](NC(=O)Cc2ccccc2)C(=O)NCc2ccccc2)N[C@H]1C(=O)NCCNC(=O)[C@@H]1N[C@@H]([C@H](NC(=O)Cc2ccccc2)C(=O)NCc2ccccc2)SC1(C)C | 290 nM | 60 nM | – | –
CCNC(=O)[C@@H](NC(=O)CCc1ccccc1)[C@@H]1N[C@@H](C(=O)NCCNC(=O)[C@@H]2N[C@@H]([C@H](NC(=O)CCc3ccccc3)C(=O)NCC)SC2(C)C)C(C)(C)S1 | 3900 nM | 60 nM | 2.4 nM | –
CCNC(=O)[C@@H](NC(=O)Cc1ccccc1)[C@@H]1N[C@@H](C(=O)NCCNC(=O)[C@@H]2N[C@@H]([C@H](NC(=O)Cc3ccccc3)C(=O)NCC)SC2(C)C)C(C)(C)S1 | 5400 nM | 1100 nM | – | half-life [3]: 5 h; clearance [4]: 300 mL/min; Vd [5]: 50 L; half-life [6]: 1.2 h; clearance [7]: 12 mL/min; clearance [8]: 200 mL/min; half-life [9]: 4 h; Vd [10]: 2.8 L; Vd [11]: 17 L
CC1(C)S[C@H]([C@H](NC(=O)Cc2ccccc2)C(=O)N2CCCCC2)N[C@H]1C(=O)NCCNC(=O)[C@@H]1N[C@@H]([C@H](NC(=O)Cc2ccccc2)C(=O)N2CCCCC2)SC1(C)C | 1800 nM | 230 nM | 6.9 nM | –
CCNC(=O)[C@@H](NS(=O)(=O)Cc1ccccc1)[C@@H]1N[C@@H](C(=O)NCCNC(=O)[C@@H]2N[C@@H]([C@H](NS(=O)(=O)Cc3ccccc3)C(=O)NCC)SC2(C)C)C(C)(C)S1 | 32000 nM | 13000 nM | 58 nM | –
CCNC(=O)[C@@H](NC(=O)Cc1cccs1)[C@@H]1N[C@@H](C(=O)NCCNC(=O)[C@@H]2N[C@@H]([C@H](NC(=O)Cc3cccs3)C(=O)NCC)SC2(C)C)C(C)(C)S1 | 27000 nM | 5200 nM | 15 nM | –
CCNC(=O)[C@@H](NC(=O)c1ccccc1-c1ccccc1)[C@@H]1N[C@@H](C(=O)NCCNC(=O)[C@@H]2N[C@@H]([C@H](NC(=O)c3ccccc3-c3ccccc3)C(=O)NCC)SC2(C)C)C(C)(C)S1 | 30 nM | 170 nM | 9.9 nM | –
CC(C)(C)NC(=O)[C@@H]1C[C@@H]2CCCC[C@@H]2CN1C[C@@H](O)[C@H](Cc1ccccc1)NC(=O)[C@H](CC(N)=O)NC(=O)c1ccc2ccccc2n1 | 4 nM | 0.6 nM | – | –
CN(C)c1ccc(CNC(=O)[C@@H](NC(=O)Cc2ccccc2)[C@@H]2N[C@@H](C(=O)NCCNC(=O)[C@@H]3N[C@@H]([C@H](NC(=O)Cc4ccccc4)C(=O)NCc4ccc(N(C)C)cc4)SC3(C)C)C(C)(C)S2)cc1 | < 10 nM | 20 nM | 47 nM | –
CC1(C)S[C@H]([C@H](NC(=O)Cc2ccccn2)C(=O)NCc2ccc(Cl)cc2Cl)N[C@H]1C(=O)NCCNC(=O)[C@@H]1N[C@@H]([C@H](NC(=O)Cc2ccccn2)C(=O)NCc2ccc(Cl)cc2Cl)SC1(C)C | 530 nM | 240 nM | 14 nM | –
CC1(C)S[C@H]([C@H](NC(=O)Cc2ccccc2)C(=O)NCC2CCCCC2)N[C@H]1C(=O)NCCNC(=O)[C@@H]1N[C@@H]([C@H](NC(=O)Cc2ccccc2)C(=O)NCC2CCCCC2)SC1(C)C | 8200 nM | 60 nM | 40 nM | –
CN(C)C(=O)[C@@H](NC(=O)Cc1ccccc1)[C@@H]1N[C@@H](C(=O)NCCNC(=O)[C@@H]2N[C@@H]([C@H](NC(=O)Cc3ccccc3)C(=O)N(C)C)SC2(C)C)C(C)(C)S1 | 4400 nM | 1700 nM | 5.2 nM | –
CN(C)c1ccc(CNC(=O)[C@@H](NC(=O)c2ccccc2-c2ccccc2)[C@@H]2N[C@@H](C(=O)NCCNC(=O)[C@@H]3N[C@@H]([C@H](NC(=O)c4ccccc4-c4ccccc4)C(=O)NCc4ccc(N(C)C)cc4)SC3(C)C)C(C)(C)S2)cc1 | < 10 nM | 30 nM | 0.23 nM | –
CC1(C)S[C@H]([C@H](NC(=O)Cc2ccccc2)C(=O)NCC(F)(F)F)N[C@H]1C(=O)NCCNC(=O)[C@@H]1N[C@@H]([C@H](NC(=O)Cc2ccccc2)C(=O)NCC(F)(F)F)SC1(C)C | 280 nM | 220 nM | 4.4 nM | –
CC1(C)S[C@H]([C@H](NC(=O)c2ccccc2-c2ccccc2)C(=O)NCc2ccccc2)N[C@H]1C(=O)NCCNC(=O)[C@@H]1N[C@@H]([C@H](NC(=O)c2ccccc2-c2ccccc2)C(=O)NCc2ccccc2)SC1(C)C | 110 nM | 130 nM | 7.5 nM | –
Cc1cn([C@H]2C[C@H](N=[N+]=[N-])[C@@H](CO)O2)c(=O)[nH]c1=O [ZIDOVUDINE] | 20 nM | 30 nM | – | –
